The results in this text go back to ChEMBL document CHEMBL3120062, “Novel 8-(p-substituted-phenyl/benzyl)xanthines with selectivity for the A2A adenosine receptor possess bronchospasmolytic activity” (Eur J Med Chem, 2014).

The source made the active and inactive calls. No cut-off for these calls is given here. Bounds are passed on as bounds.

The target of assay [1] is T1, Adenosine receptor A1 (Homo sapiens, UniProt P30542).
T1 sequence (P30542 whole entry): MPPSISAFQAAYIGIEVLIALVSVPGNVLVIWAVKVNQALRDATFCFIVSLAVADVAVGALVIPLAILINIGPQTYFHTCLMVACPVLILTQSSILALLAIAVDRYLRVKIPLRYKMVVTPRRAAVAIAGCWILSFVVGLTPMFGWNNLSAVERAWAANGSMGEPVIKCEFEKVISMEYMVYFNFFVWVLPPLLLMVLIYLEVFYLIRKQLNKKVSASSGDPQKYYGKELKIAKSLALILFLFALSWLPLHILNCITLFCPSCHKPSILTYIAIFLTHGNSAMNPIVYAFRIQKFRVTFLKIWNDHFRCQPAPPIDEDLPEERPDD
In words: Displacement of [3H]-CCPA from human recombinant adenosine A1 receptor expressed in CHO cell membranes after 3 hrs by microbeta counting analysis. An outline of the steps: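 Human A1 receptor stably expressed in CHO cells. Crude membranes (10-50 µg protein) in 50 mM Tris/HCl pH 7.4 were incubated with [3H]CCPA (1 nM) for 3 h at 25 °C, then filtered, washed with ice-cold buffer and counted by scintillation. Nonspecific binding was defined with theophylline. Ki came from non-linear curve fitting; geometric means of 3–5 experiments.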
(In general: Loss of bound radioactivity is the signal in a displacement assay; it reports binding, not function.)

For assay [2], the species on record is Homo sapiens. The experiment in a line: Selectivity ratio of Ki for human recombinant adenosine A1 receptor to Ki for human recombinant adenosine A2A receptor.
Assay [3] concerns the target T2, Adenosine receptor A3 (Homo sapiens, UniProt P0DMS8).
T2 sequence (P0DMS8 whole entry): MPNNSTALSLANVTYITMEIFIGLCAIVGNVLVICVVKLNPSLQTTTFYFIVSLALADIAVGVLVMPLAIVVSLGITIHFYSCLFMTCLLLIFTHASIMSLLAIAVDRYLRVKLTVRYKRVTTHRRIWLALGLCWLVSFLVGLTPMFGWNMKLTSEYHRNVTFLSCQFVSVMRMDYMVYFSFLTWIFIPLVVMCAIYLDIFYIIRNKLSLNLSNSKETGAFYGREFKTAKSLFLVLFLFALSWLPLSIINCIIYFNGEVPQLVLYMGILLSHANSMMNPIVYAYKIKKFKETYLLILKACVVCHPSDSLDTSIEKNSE
The experiment in a line: Displacement of [3H]-HEMADO from human recombinant adenosine A3 receptor expressed in CHO cell membranes after 3 hrs by microbeta counting analysis. An outline of the steps:
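Human A3 receptor in stably transfected CHO cell membranes (10-50 µg protein), resuspended in 50 mM Tris/HCl, 10 mM MgCl2, 1 mM EDTA, pH 8.25. Incubated with [3H]HEMADO (1 nM) for 3 h at 25 °C, then filtered, washed and scintillation counted. Nonspecific binding was defined with R-PIA. Ki came from non-linear curve fitting; geometric means of 3–5 experiments.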

Assay [4] addresses T3, Adenosine receptor A2b (Homo sapiens, UniProt P29275).
T3 sequence (P29275 whole entry): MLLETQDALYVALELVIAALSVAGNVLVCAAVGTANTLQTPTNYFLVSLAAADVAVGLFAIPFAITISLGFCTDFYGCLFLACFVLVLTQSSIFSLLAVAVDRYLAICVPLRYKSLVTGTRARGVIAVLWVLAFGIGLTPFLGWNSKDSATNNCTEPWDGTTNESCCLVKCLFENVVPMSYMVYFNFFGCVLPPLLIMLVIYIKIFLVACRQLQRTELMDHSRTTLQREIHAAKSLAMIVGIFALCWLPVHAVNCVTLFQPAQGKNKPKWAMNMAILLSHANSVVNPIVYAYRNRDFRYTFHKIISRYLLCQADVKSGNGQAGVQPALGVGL
The experiment in a line: Binding affinity to human recombinant adenosine A2B receptor expressed in CHO cell membranes assessed as inhibition of NECA-stimulated adenylyl cyclase activity after 20 mins. An outline of the steps:
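Membranes from CHO cells stably expressing the human A2B receptor, prepared fresh by one 54,000 g spin and used immediately in 50 mM Tris/HCl pH 7.4. Concentration-dependent inhibition of NECA-stimulated adenylyl cyclase was measured with about 150,000 cpm [α-32P]ATP for 20 min. Ki was calculated from IC50 with the Cheng–Prusoff equation. Geometric means of 3–5 experiments.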

In assay [5] the target is Adenosine receptor A2a (Homo sapiens, UniProt P29274). In words: Displacement of [3H]-NECA from human recombinant adenosine A2A receptor expressed in CHO cell membranes after 3 hrs by microbeta counting analysis. The gist of the method: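 Crude membranes (10-50 µg protein) from CHO cells stably expressing the human A2A receptor, in 50 mM Tris/HCl pH 7.4. Incubated with [3H]NECA (10 nM) for 3 h at 25 °C, then filtered, washed with ice-cold buffer and scintillation counted. Nonspecific binding was defined with R-PIA. Ki came from non-linear curve fitting; geometric means of 3–5 experiments.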

Assay [6] deals with Cavia porcellus. In words: Bronchospasmolytic activity in histamine aerosol-induced Dunkin-Hartley guinea pig assessed as duration of jerks at 50 mg/kg, po pretreated for 1 hr followed by histamine aerosol-challenge (reference value: 172 +/- 4 seconds). In kind it is functional.
For assay [7], the species on record is Homo sapiens. In words: Selectivity ratio of Ki for human recombinant adenosine A2B receptor to Ki for human recombinant adenosine A2A receptor.
In assay [8] the test system is Cavia porcellus. The experiment in a line: Bronchospasmolytic activity in histamine aerosol-induced Dunkin-Hartley guinea pig assessed as time required for onset of bronchospasm at 50 mg/kg, po pretreated for 1 hr followed by histamine aerosol-challenge (reference value: 67 +/- 2 seconds). In kind it is functional.
Assay [9] has as its system Cavia porcellus. The experiment in a line: Bronchospasmolytic activity in histamine aerosol-induced Dunkin-Hartley guinea pig assessed as survival at 50 mg/kg, po pretreated for 1 hr followed by histamine aerosol-challenge relative to control. It is filed as functional. An outline of the steps: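 Male Dunkin Hartley guinea pigs (250 ± 30 g), 4 per group, fasted overnight. Each animal was given test drug, theophylline or vehicle at 50 mg/kg by mouth in CMC + distilled water, 1 h before challenge. It was then exposed singly in a histamine chamber to 5 ml of 1% histamine aerosolised over 1 min. Onset, jerk duration, severity and death or survival were recorded. Survival is given as % of the group.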

The species entered for assay [10] is Homo sapiens. In words: Selectivity ratio of Ki for human recombinant adenosine A3 receptor to Ki for human recombinant adenosine A2A receptor.
The subject of assay [11] is Cavia porcellus. The experiment in a line: Bronchospasmolytic activity in histamine aerosol-induced Dunkin-Hartley guinea pig assessed as severity of bronchospasm at 50 mg/kg, po pretreated for 1 hr followed by histamine aerosol-challenge. In kind it is functional, organism-based. Also noted: dose 50 mg/kg.

Adenosine receptor A2a, sequence (P29274 whole entry): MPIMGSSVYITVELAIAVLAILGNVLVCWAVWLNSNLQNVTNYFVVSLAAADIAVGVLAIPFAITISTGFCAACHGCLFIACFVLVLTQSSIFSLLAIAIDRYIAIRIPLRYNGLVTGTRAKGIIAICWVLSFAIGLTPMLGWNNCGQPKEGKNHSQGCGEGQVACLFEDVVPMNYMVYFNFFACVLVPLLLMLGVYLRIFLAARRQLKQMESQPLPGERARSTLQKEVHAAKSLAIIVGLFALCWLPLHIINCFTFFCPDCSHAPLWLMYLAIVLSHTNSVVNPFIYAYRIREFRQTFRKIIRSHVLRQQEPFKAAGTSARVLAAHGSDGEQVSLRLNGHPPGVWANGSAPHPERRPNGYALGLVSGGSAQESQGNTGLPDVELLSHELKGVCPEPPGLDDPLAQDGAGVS

Broadly, the Ki is the dissociation constant of the complex between target and ligand, obtained from inhibition or displacement. Consider `Cn1c(=O)c2[nH]c(-c3ccc(OCCN4CCOCC4)cc3)nc2n(C)c1=O`, for which the Ki in [1] amounted to 2.58 µM; in assay [3], 2.74 µM; in [4] it was 1.34 µM; in assay [5] it was 0.31 µM. In addition, the Ratio Ki is 8.3 in assay [2], 4.3 in [7] and 8.8 in assay [10]. Further, the results for the Time in assay [6] and in assay [8] were 45 s and 104 s, respectively. Further, the survival at 50 mg/kg in [9] stood at 100%.

`CN(C)CCOc1ccc(-c2nc3c([nH]2)c(=O)n(C)c(=O)n3C)cc1`: the Ki in assay [1] worked out at 1.82 µM; in assay [3], 9.38 µM; in assay [4], 4.95 µM; in [5] it was 0.4 µM. In addition, the values for the Ratio Ki in assay [2], in assay [7] and in [10] were 4.6, 12 and 24, respectively. Besides, the Time in assay [6] was determined as 39 s; in [8], 111 s. Besides, the survival at 50 mg/kg in [9] stood at 100%.

Take `Cn1c(=O)c2[nH]c(Cc3ccc(OCCCN4CCC5(CC4)OCCO5)cc3)nc2n(C)c1=O`: the Ki in assay [1] was more than 30 µM; in assay [3], more than 30 µM; in assay [4], more than 10 µM; in [5], 8.09 µM. Further, the Ratio Ki in assay [2] is more than 3.7; in assay [7] it was more than 1.2; in assay [10] it was more than 3.7. Also, the results for the Time in [6] and in [8] were 23 s and 73 s, respectively. The survival at 50 mg/kg in [9] came to 50%.

As to `Cn1c(=O)c2[nH]c(-c3ccc(OCCCn4ccnc4)cc3)nc2n(C)c1=O`, the inhibitory constant (Ki) was determined as 0.89 µM in [1], 2.27 µM in assay [3], 1.05 µM in assay [4] and 0.042 µM in assay [5]. The Ratio Ki in assay [2] stood at 21; in assay [7] it was 25; in assay [10], 54. Further, the values for the Time in [6] and in assay [8] were 71 s and 108 s, respectively. The survival at 50 mg/kg in assay [9] turned out to be 75%.

Consider `CCN(CC)CCOc1ccc(-c2nc3c([nH]2)c(=O)n(C)c(=O)n3C)cc1`, for which the Ki was 1.59 µM in assay [1], 6.82 µM in assay [3], 2.59 µM in assay [4] and 0.25 µM in assay [5]. Moreover, the figures for the Ratio Ki in [2], in assay [7] and in [10] were 6.4, 10 and 27, respectively. Also, the Time was found to be 49 s in assay [6] and 115 s in [8]. For the same molecule, the survival at 50 mg/kg in [9] was 75%.

Consider `Cn1c(=O)c2[nH]c(Cc3ccc(OCCCN4CCOCC4)cc3)nc2n(C)c1=O`, for which the Ki is more than 30 µM in [1], more than 30 µM in assay [3], more than 10 µM in assay [4] and more than 10 µM in assay [5]. In addition, the Time in assay [8] stood at 108 s. Moreover, the survival at 50 mg/kg in assay [9] turned out to be 100%.

Consider `Cn1c(=O)c2[nH]c(-c3ccc(OCCC4CCNCC4)cc3)nc2n(C)c1=O`, for which the Ki in [1] was found to be 1.33 µM; in assay [3] it was 6.51 µM; in [4], 2.9 µM; in assay [5], 0.29 µM. For the same molecule, the Ratio Ki stood at 4.6 in assay [2], 10 in [7] and 22 in assay [10]. Besides, the Time was 22 s in [6] and 121 s in [8]. For the same molecule, the survival at 50 mg/kg in assay [9] is 75%.

As to `Cn1c(=O)c2[nH]c(-c3ccc(OCCCCl)cc3)nc2n(C)c1=O`, the Ki in assay [1] was more than 10 µM; in [3], more than 30 µM; in assay [4], more than 10 µM; in [5], 0.045 µM. The results for the Ratio Ki in [2], in assay [7] and in assay [10] were more than 220, more than 220 and more than 670, respectively. Also, the Time in [6] is 30 s; in [8] it was 114 s. In addition, the survival at 50 mg/kg in [9] is 100%.

In the case of `Cn1c(=O)c2[nH]c(-c3ccc(OCCCN4CCN(Cc5ccccc5Cl)CC4)cc3)nc2n(C)c1=O`, the Ki is 1.85 µM in [1], 6.89 µM in [3], 0.17 µM in [4] and 0.12 µM in [5]. The Ratio Ki came out at 15 in [2], 1.4 in [7] and 57 in assay [10]. Besides, the result in assay [11] was Active. In addition, the Time in assay [8] worked out at 109 s. Further, in assay [9], the survival at 50 mg/kg came out at 100%.

Consider `Cn1c(=O)c2[nH]c(-c3ccc(OC4CCCC4)cc3)nc2n(C)c1=O`, for which the Ki is more than 30 µM in [1], more than 10 µM in [3], 1 µM in assay [4] and 0.072 µM in assay [5]. Further, the figures for the Ratio Ki in assay [2], in assay [7] and in assay [10] were more than 420, 14 and more than 420, respectively. Further, the Time in [6] amounted to 35 s; in [8], 72 s. In addition, the survival at 50 mg/kg in assay [9] is 50%.

With `Cn1c(=O)c2[nH]c(Cc3ccc(OCCCCl)cc3)nc2n(C)c1=O`, the Ki is more than 30 µM in assay [1], more than 30 µM in assay [3], more than 10 µM in assay [4] and more than 10 µM in assay [5]. In addition, the Time in [6] worked out at 44 s; in assay [8], 75 s. In addition, the survival at 50 mg/kg in [9] is 50%.

Regarding `Cn1c(=O)c2[nH]c(Cc3ccc(OCCCn4ccnc4)cc3)nc2n(C)c1=O`, the Ki in assay [1] was more than 30 µM; in assay [3], more than 30 µM; in assay [4] it was more than 10 µM; in [5], 3.17 µM. For the same molecule, the Ratio Ki in assay [2] was more than 9.5; in assay [7], more than 3.2; in [10], more than 9.5. Further, the Time in assay [8] is on record as 83 s. Also, the survival at 50 mg/kg in [9] is 50%.

Consider `Cn1c(=O)c2[nH]c(-c3ccc(OCCN4CCCC4)cc3)nc2n(C)c1=O`, for which the Ki in [1] is 1.2 µM; in [3] it was 4.6 µM; in [4] it was 1.97 µM; in [5], 0.2 µM. Further, the results for the Ratio Ki in [2], in assay [7] and in assay [10] were 6, 9.9 and 23, respectively. Moreover, the Time in assay [6] stood at 32 s; in [8] it was 111 s. In [9], the survival at 50 mg/kg was found to be 100%.

For the molecule `Cn1c(=O)c2nc[nH]c2n(C)c1=O.O` [THEOPHYLLINE], the values for the Time in assay [6] and in assay [8] were 89 s and 92 s, respectively. In [9], the survival at 50 mg/kg came to 100%.
